Data reported in ChEMBL document CHEMBL4706565, “Anti-glioma effects of 2-aminothiophene-3-carboxamide derivatives, ANO1 channel blockers” (Eur J Med Chem, 2020).

System: U-251
Assay: Synergistic antiproliferative activity against human U251 cells assessed as combination index at compound:temozolomide concentration ratio of 1:1 in presence of temozolomide by Chou-Talalay method
Assay type: functional
Method in brief: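 U251 proliferation measured with CellTiter-Glo across full titrations of an ANO1 inhibitor combined with temozolomide. Combination index calculated by the Chou-Talalay method.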

## CC(C)(C)C(=O)Nc1sc2c(c1C(N)=O)CCC(C(C)(C)C)C2 (stereo unspecified)
  CI: 0.63
